In ChEMBL document CHEMBL4330127, “Discovery of Novel Pyruvate Dehydrogenase Kinase 4 Inhibitors for Potential Oral Treatment of Metabolic Diseases” (J Med Chem, 2019) one finds Drug metabolism data, which are given here for one compound.

This series in a line: Drug metabolism in human liver microsomes assessed as hydroxyl metabolite formation at 100 uM preincubated for 5 mins followed by NADPH/UDPGA addition and measured up to 2 hrs by LC-MS/MS analysis. The series is classed as ADME, Microsome. The method, boiled down: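 Pooled human liver microsomes (1.0 mg/mL) were mixed with alamethicin (25 μg/mg protein) and kept on ice for 15 min. Substrate (100 μM) was added and the mix preincubated 5 min at 37 °C. NADPH (1.3 mM) and UDPGA (5 mM) were then added and incubation ran 2 h with agitation. The reaction was stopped with ice-cold acetonitrile, centrifuged, and the supernatant analysed by LC-MS/MS (ESI positive, transition 358.2 → 84.1).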

Consider `Cl.O=C1c2ccccc2C(=O)c2c1cccc2-c1cnn(C2CCNCC2)c1`, for which the Drug metabolism entry is “Metabolite_Detected”.
